Compounds with a hit are over-represented: about 1.8% of the library has one in this group of screens.
PPC-1+TRAIL kill: PPC-1 cancer cell killing with TRAIL present; AID 1443; PPC-1 cells + TRAIL, ATPLite viability luminescence; cell killing (% activity), % at 4 µM or 5 µM; 220,000 tested, 0.41% active;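 active = cell killing above 50% in the first pass at 4 µM, then a duplicate retest at 5 µM averaging 50% or more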
FLuc inh counter: Photinus pyralis luciferase inhibition counter-screen; P08659; ATPLite firefly luciferase biochemical luminescence, 10 min; inhibition, % at 10 µM; 200,000 tested, 1.5% active; AID 1006;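 active = inhibition above about 50% when tested at 10 µM, limit read from the data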
Target sequence (P08659 whole entry, looked up): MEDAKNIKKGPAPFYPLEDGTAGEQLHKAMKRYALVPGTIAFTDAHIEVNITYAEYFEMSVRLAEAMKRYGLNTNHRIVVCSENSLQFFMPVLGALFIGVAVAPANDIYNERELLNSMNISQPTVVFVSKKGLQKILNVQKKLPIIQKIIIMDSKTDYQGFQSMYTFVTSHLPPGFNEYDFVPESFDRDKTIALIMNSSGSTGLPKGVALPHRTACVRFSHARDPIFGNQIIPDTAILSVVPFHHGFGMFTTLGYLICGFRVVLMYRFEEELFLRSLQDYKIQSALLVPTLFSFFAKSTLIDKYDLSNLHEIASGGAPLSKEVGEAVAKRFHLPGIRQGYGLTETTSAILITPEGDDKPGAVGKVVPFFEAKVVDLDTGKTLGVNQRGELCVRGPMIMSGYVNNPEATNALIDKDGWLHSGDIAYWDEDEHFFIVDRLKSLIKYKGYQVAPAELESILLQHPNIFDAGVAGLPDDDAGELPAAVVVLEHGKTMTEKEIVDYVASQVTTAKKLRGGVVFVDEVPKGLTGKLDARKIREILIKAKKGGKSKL
FLuc stim CS: affects firefly luciferase, flagging false hits in luciferase stimulation screens | P08659 | ATPlite luciferase biochemical, luminescence, 10 min; 0 = ATP-free wells, 1 = DMSO control | activation factor at 10 µM | 200,000 tested, under 10 active | AID 1027;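 active = luciferase activation factor, scaled between plate controls, of at least 2 with compound at 10 µM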
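Material: Luciferase/luciferin reagent mix | Doses: Test compounds dosed from 2 mM stocks in 100% DMSO | Timing: 10 min incubation after luciferase reagent addition, room temperature | Measured by: Luminescence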
MIN6 prolif: inducers of beta-cell replication in MIN6 cells; MIN6 cells proliferation, ATPlite luminescence, 48 h; cells starved in 0.2% serum; 100% = growth in 10% serum; proliferation, % at 10 µM; 330,000 tested, 0.29% active; AID 2380;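 active = compounds whose signal lies at least 3.5 SD above the mean of all wells on their plate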
hiPSC survival: enhancers of human iPSC single-cell survival; survival enhancement, % at 20 µM; hiPSC single-cell survival, ATPlite luminescence; 100% = ROCK inhibitor wells, 0% = DMSO; 360,000 tested, 0.044% active; in the data active = survival enhancement above about 18%;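 note: cells exposed to compounds for 16 hours before the ATP read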
C8 TRAIL sens: caspase-8 TRAIL sensitization. inhibition (viability loss, TRAIL sensitization), % at 10 µM. NB7+C8 cells + TRAIL, ATPlite viability luminescence. 360,000 tested, 1% active;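 active = compounds causing at least 50% loss of cell viability in the single-dose screen, relative to plate controls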
A number is an active result.

For C#Cc1ccc([C@H]2C=C(C(=O)Nc3ccccc3)O[C@@H](OCc3ccc(CO)cc3)C2)cc1 the results were PPC-1+TRAIL kill inactive, MIN6 prolif inactive, hiPSC survival inactive and C8 TRAIL sens 89.
COc1ccc2oc(C(=O)OCC(=O)NCCN3C(=O)CSC3=O)c(C)c2c1 was read as PPC-1+TRAIL kill inactive, FLuc inh counter inactive, FLuc stim CS inactive, MIN6 prolif inactive, hiPSC survival inactive and C8 TRAIL sens inactive.
`CC(C)(C)OC(=O)N1CCC(NC(=O)c2nc[nH]c2C(=O)N2CCc3ccccc3C2)CC1` gave MIN6 prolif inactive, hiPSC survival inactive and C8 TRAIL sens inactive.
`COc1ccc(C(O)(CCc2ccccc2)CCN2CCCCC2)cc1` (centres undefined) gave PPC-1+TRAIL kill inactive, FLuc inh counter inactive, FLuc stim CS inactive, MIN6 prolif inactive, hiPSC survival inactive and C8 TRAIL sens inactive.
For CCN(C(=S)Nc1cccc2ccccc12)c1ccccc1 the results were hiPSC survival inactive and C8 TRAIL sens inactive.
`c1ccc(SCc2nc3ccccc3[nH]2)cc1` gave PPC-1+TRAIL kill inactive, FLuc inh counter inactive, FLuc stim CS inactive, MIN6 prolif inactive, hiPSC survival inactive and C8 TRAIL sens inactive.
COC(=O)CCNC(=O)Cn1cnc2sc3c(c2c1=O)CCCC3 was read as FLuc inh counter inactive, FLuc stim CS inactive, MIN6 prolif inactive, hiPSC survival inactive and C8 TRAIL sens inactive.
`CN(C(=O)c1ccco1)c1nc2c(s1)CCCC2` gave PPC-1+TRAIL kill inactive, FLuc inh counter 77, FLuc stim CS inactive, MIN6 prolif inactive, hiPSC survival inactive and C8 TRAIL sens 59.
Screening CCCCOc1ccc(N2C(N)=NC(N)=NC23CCCCC3)cc1 returned MIN6 prolif inactive, hiPSC survival inactive and C8 TRAIL sens inactive.
Screening FC(F)(F)c1cnc(-c2cnc(-c3ccccn3)nc2)c(Cl)c1 returned PPC-1+TRAIL kill inactive, FLuc inh counter 64, FLuc stim CS inactive, MIN6 prolif inactive, hiPSC survival inactive and C8 TRAIL sens inactive.
Screening CN(C)c1ccc(Sc2ccc3nc(N)nc(N)c3c2)cc1 returned hiPSC survival inactive and C8 TRAIL sens 71.
`Cc1ccccc1OCc1nc2ccccc2[nH]1` gave PPC-1+TRAIL kill inactive, FLuc inh counter 53, FLuc stim CS inactive, MIN6 prolif inactive, hiPSC survival inactive and C8 TRAIL sens inactive.
For O=C(NC1CC1)c1cc(OCC(F)(F)F)ccc1OCC(F)(F)F the results were PPC-1+TRAIL kill inactive, FLuc inh counter inactive, FLuc stim CS inactive, MIN6 prolif inactive, hiPSC survival inactive and C8 TRAIL sens inactive.
Screening Fc1cccc(F)c1CSc1nc2ccccc2[nH]1 returned PPC-1+TRAIL kill inactive, FLuc inh counter inactive, FLuc stim CS inactive, MIN6 prolif inactive, hiPSC survival inactive and C8 TRAIL sens inactive.
For Oc1ccc(-c2cnc3ccccc3n2)cc1 the results were MIN6 prolif inactive, hiPSC survival inactive and C8 TRAIL sens inactive.
For Cc1cc(/C=C\c2ccccc2)nc2ccccc12 the results were PPC-1+TRAIL kill inactive, FLuc inh counter 67.6, FLuc stim CS inactive, MIN6 prolif inactive, hiPSC survival inactive and C8 TRAIL sens inactive.
Screening O=C1C(Cl)=C(NCCCN2CCOCC2)C(=O)c2ccccc21 returned hiPSC survival inactive and C8 TRAIL sens 83.
`COc1cccc(CNC(=O)COC(=O)C2CCN(c3ccc(C(F)(F)F)cn3)CC2)c1` gave MIN6 prolif inactive, hiPSC survival inactive and C8 TRAIL sens inactive.
CCOc1ncccc1C(=O)OCC(=O)Nc1ccc(-c2nc3ccc(C)cc3s2)cc1 was read as PPC-1+TRAIL kill inactive, FLuc inh counter inactive, FLuc stim CS inactive, hiPSC survival inactive and C8 TRAIL sens 74.5.
Screening Cc1ccc2nc(NC(=O)CCCC(=O)O)sc2c1 returned PPC-1+TRAIL kill inactive, FLuc inh counter 66, FLuc stim CS inactive, MIN6 prolif inactive, hiPSC survival inactive and C8 TRAIL sens inactive.
`O=C(c1cccc(Cl)c1)N1CCN(c2ccc3c(c2)C2CC3CCN2C(=O)OCc2ccccc2)CC1` (centres undefined) gave hiPSC survival inactive and C8 TRAIL sens inactive.
COc1ccc(S(=O)(=O)N(C)CC(=O)NCCCN2CCOCC2)cc1C was read as hiPSC survival inactive and C8 TRAIL sens inactive.
NC1=C(Cl)C(=O)c2ccccc2C1=O was read as hiPSC survival inactive and C8 TRAIL sens inactive.
`Cc1cc(C)cc(NC(=O)CS(=O)(=O)c2cccc3nsnc23)c1` gave MIN6 prolif inactive, hiPSC survival inactive and C8 TRAIL sens inactive.
Cc1nc(C(F)(F)F)ccc1C(=O)N1CCC1(C)C(=O)NS(=O)(=O)c1cccc(C#N)c1 (centres undefined) was read as hiPSC survival inactive and C8 TRAIL sens inactive.
`CC(C)c1ccc(NC(=O)C2=CC=CN3CCS(=O)(=O)N=C23)cc1` gave MIN6 prolif inactive, hiPSC survival inactive and C8 TRAIL sens inactive.
Screening CSc1ccc(NC(=O)Nc2cc(C)ccn2)cc1 returned PPC-1+TRAIL kill inactive, MIN6 prolif inactive, hiPSC survival inactive and C8 TRAIL sens 55.
COC(=O)c1ccc(/C=C(\C#N)c2ccccn2)cc1 was read as PPC-1+TRAIL kill inactive, FLuc inh counter 73, FLuc stim CS inactive, MIN6 prolif inactive, hiPSC survival inactive and C8 TRAIL sens 52.
`COc1ccc(CCNc2cc(N3CCN(C(=O)c4ccccc4F)CC3)ccc2[N+](=O)[O-])cc1OC` gave PPC-1+TRAIL kill inactive, FLuc inh counter inactive, FLuc stim CS inactive, MIN6 prolif inactive, hiPSC survival inactive and C8 TRAIL sens 52.
For CCOc1ccc(/C=C/C(=O)c2c(O)c3ccccc3oc2=O)cc1 the results were PPC-1+TRAIL kill inactive, FLuc inh counter 67, FLuc stim CS inactive, MIN6 prolif inactive, hiPSC survival inactive and C8 TRAIL sens inactive.
CCOc1ccc(N/C=C/C(=O)c2ccccc2)c([N+](=O)[O-])c1 was read as PPC-1+TRAIL kill 73, FLuc inh counter 94, FLuc stim CS inactive, MIN6 prolif inactive, hiPSC survival inactive and C8 TRAIL sens 91.
`COP(=O)(OC)c1nc(-c2ccc(C)cc2)oc1N1CCCCC1` gave MIN6 prolif inactive, hiPSC survival inactive and C8 TRAIL sens inactive.
`COc1cc(/C=C(\C#N)C(=O)Nc2ccccc2C(=O)O)cc(Cl)c1OC` gave PPC-1+TRAIL kill inactive, FLuc inh counter inactive, FLuc stim CS inactive, MIN6 prolif inactive, hiPSC survival inactive and C8 TRAIL sens inactive.
CCN(CC)C(=O)CN1CCC(c2nc3cc(C)c(C)cc3[nH]2)CC1 was read as MIN6 prolif inactive, hiPSC survival inactive and C8 TRAIL sens inactive.
COc1ccc(C2C(O)C(c3c[nH]c4ccccc34)=NN2C(=O)CCl)cc1 (centres undefined) was read as MIN6 prolif inactive, hiPSC survival inactive and C8 TRAIL sens 95.6.
For Fc1cccc2sc(Nc3nc4cc5c(cc4s3)OCO5)nc12 the results were PPC-1+TRAIL kill inactive, FLuc inh counter inactive, FLuc stim CS inactive, MIN6 prolif inactive, hiPSC survival inactive and C8 TRAIL sens inactive.
Cc1cccc(/C(N)=N/OC(=O)c2ccco2)c1 was read as PPC-1+TRAIL kill inactive, FLuc inh counter 55.6, FLuc stim CS inactive, MIN6 prolif inactive, hiPSC survival inactive and C8 TRAIL sens inactive.

Screening results (PubChem)
